Reference: ChEMBL document CHEMBL1137728, “Synthesis of novel thiazolone-based compounds containing pyrazoline moiety and evaluation of their anticancer activity” (2009)

Tests used:
Type in all cases: functional
MOLT-4 = assay: Anticancer activity against human MOLT4 cells assessed as cell growth at 10 uM after 48 hrs by SRB assay; conditions: MOLT-4, 48 h, read-out: Activity
Outline: (§1)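 US NCI one-dose screen across about 60 human tumour cell lines. A single concentration of 10^-5 M was applied with 48 h continuous exposure. The end point was sulforhodamine B protein staining, read spectrophotometrically. Results are given as percent growth of treated cells relative to untreated controls.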

[1] = Anticancer activity against human NCI60 cells assessed as cell growth at 10 uM after 48 hrs by SRB assay; conditions: NCI60, 48 h, read-out: Activity; outline: as §1
CCRF-CEM [2] = assay: Anticancer activity against human CCRF-CEM cells assessed as cell growth at 10 uM after 48 hrs by SRB assay; conditions: read-out: Activity; outline: as §1
HL-60(TB) = assay: Anticancer activity against human HL-60(TB) cells assessed as cell growth at 10 uM after 48 hrs by SRB assay; conditions: HL-60, 48 h, read-out: Activity
Outline: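 Single-dose NCI-60 screen: 10^-5 M added to culture, 48 h incubation; endpoint by sulforhodamine B protein staining read spectrophotometrically; reported as percent growth of treated cells versus untreated control cells.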

KM12 = assay: Growth inhibition of human KM12 cells after 48 hrs by SRB assay; conditions: KM12, 48 h
Outline: (§2)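 NCI five-dose screen across about 60 human tumour cell lines, at 10-fold dilutions from 10^-4 to 10^-8 M with 48 h continuous exposure, read by SRB. Percent growth used time-zero, untreated control and treated absorbances. GI50 was the concentration giving 50% lower net protein increase than controls. Values beyond the tested range were reported as more or less than the maximum or minimum concentration.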

HOP-92 = assay: Growth inhibition of human HOP92 cells after 48 hrs by SRB assay; conditions: HOP-92, 48 h; outline: as §2
UACC-62 = assay: Growth inhibition of human UACC62 cells after 48 hrs by SRB assay; conditions: UACC-62, 48 h; outline: as §2
HCT-15 = assay: Growth inhibition of human HCT15 cells after 48 hrs by SRB assay; conditions: HCT-15, 48 h; outline: as §2
IGROV-1 = assay: Growth inhibition of human IGROV1 cells after 48 hrs by SRB assay; conditions: IGROV-1, 48 h; outline: as §2
CCRF-CEM [3] = assay: Growth inhibition of human CCRF-CEM cells after 48 hrs by SRB assay; outline: as §2
786-0 = assay: Growth inhibition of human 786-0 cells after 48 hrs by SRB assay; conditions: 786-0, 48 h; outline: as §2
NCI/ADR-RES = assay: Growth inhibition of human NCI/ADR-RES cells after 48 hrs by SRB assay; outline: as §2
[4] = Growth inhibition of human […] cells after 48 hrs by SRB assay; outline: as §2
HOP-62 = assay: Growth inhibition of human HOP62 cells after 48 hrs by SRB assay; conditions: HOP-62, 48 h; outline: as §2
U-251 = assay: Growth inhibition of human U251 cells after 48 hrs by SRB assay; conditions: U-251, 48 h; outline: as §2
SN12C = assay: Growth inhibition of human SN12C cells after 48 hrs by SRB assay; outline: as §2

O=C1CSC(N2N=C(c3ccccc3)CC2c2ccccc2O)=N1 (centres undefined)
growth at 10 µM (MOLT-4): -61.5% | growth at 10 µM [1]: 101%

O=C1N=C(N2N=C(c3ccccc3)CC2c2ccccc2O)S/C1=C\c1ccc(Cl)cc1 (centres undefined)
growth at 10 µM [1]: 98.3% | growth at 10 µM (CCRF-CEM [2]): -25%

O=C1N=C(N2N=C(c3ccccc3)CC2c2ccccc2O)S/C1=C\c1cccc(Br)c1 (centres undefined)
growth at 10 µM (HL-60(TB)): -54% | growth at 10 µM [1]: 88.6%

O=C1N=C(N2N=C(c3ccccc3)CC2c2ccccc2O)/C(=C/c2ccccc2)S1 (centres undefined)
GI50 (KM12): 1620 nM | TGI (KM12; read-out: pTGI (converted)): 4470 nM | GI50 (HOP-92): 1550 nM | TGI (HOP-92; read-out: pTGI (converted)): 4470 nM | GI50 (UACC-62): 1620 nM | TGI (UACC-62; read-out: pTGI (converted)): 2950 nM | GI50 (HCT-15): 1510 nM | TGI (HCT-15; read-out: pTGI (converted)): 2950 nM | GI50 (IGROV-1): 2000 nM | TGI (IGROV-1; read-out: pTGI (converted)): 4470 nM | GI50 (CCRF-CEM [3]): 1910 nM | TGI (CCRF-CEM [3]; read-out: pTGI (converted)): 4570 nM | GI50 (786-0): 1820 nM | TGI (786-0; read-out: pTGI (converted)): 3890 nM | GI50 (NCI/ADR-RES): 1820 nM | GI50 [4]: 1550 nM | TGI ([4]; read-out: pTGI (converted)): 3240 nM | GI50 (HOP-62): 1620 nM | TGI (HOP-62; read-out: pTGI (converted)): 3470 nM | GI50 (U-251): 1550 nM | TGI (U-251; read-out: pTGI (converted)): 2880 nM | GI50 (SN12C): 1700 nM | TGI (SN12C; read-out: pTGI (converted)): 3090 nM
